Data reported in ChEMBL document CHEMBL1121783, “Potential inhibitors of nucleotide biosynthesis. 1. Nitrosoureidonucleosides. 2” (J Med Chem, 1981).
Blank lines part the entries; values can stand above or below the compound they belong to. Activity calls are given as the source filed them. The rule behind the calls is not given here.

How the values were obtained:
[1] = Half-life in pH 7 phosphate buffer by using high-performance LC method
[2] = as above; remark: listed apart in the source
HEp-2 [3] = test: Growth, % of control, at a dose of 20 ug/ml against growth of H.Ep.-2 cells; 75-80%; conditions: Homo sapiens
P388 [4] = test: Activity at a dose of 200 mg/kg for 9 days against P388 leukemia cells; type: functional; conditions: Mus musculus, P388, 216 h
How it was run: (§1)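 P388 leukemia test: the compound was given daily for 9 days at 200 or 400 mg/kg. Activity is reported as percent increase in life span (ILS).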

P388 [5] = test: Activity at a dose of 400 mg/kg against P388 leukemia cells; type: functional; conditions: Mus musculus
How it was run: as §1

HEp-2 [6] = test: Growth, % of control, at a dose of 20 ug/ml against growth of H.Ep.-2 cells; 75-80%; conditions: Homo sapiens; remark: listed apart in the source
Nucleic Acid [7] = test: Percent inhibitory activity dose at 100 ug/mL to inhibit the incorporation of hypoxanthine and gaunine in DNA; type: functional
Nucleic Acid [8] = test: Percent inhibitory activity dose at 100 ug/mL to inhibit the incorporation of hypoxanthine and gaunine in RNA; type: functional
P388 [9] = test: Activity against P388 leukemia cells; Inactive; type: functional; conditions: Mus musculus
How it was run: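 In vivo P388 leukemia model; compound given daily for 9 days; activity scored as percent increase in life span (ILS).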

[10] = Half-life in pH 7 phosphate buffer by using high-performance LC method; remark: listed apart in the source
[11] = Activity against hypoxanthine phosphoribosyltransferase; Not significant; type: functional
[12] = Half-life in plasma by using UV method; type: ADME, cell-free

SMILES: CN(N=O)C(N)=O [N-METHYL-N-NITROSUREA]
half-life [1]: 0.12 h

SMILES: O=NN(CCNC(=O)[C@H]1OC(n2cnc3c(O)ncnc32)[C@H](O)[C@@H]1O)C(=O)NC1CCCCC1 (some centres not stated)
half-life [1]: 12 h

SMILES: CN(N=O)C(=O)NCCNC(=O)[C@H]1OC(n2ccc(=O)[nH]c2=O)[C@H](O)[C@@H]1O (some centres not stated)
half-life [2]: 17 h
ILS at 200 mg/kg (P388 [4]): 28%
ILS at 400 mg/kg (P388 [5]): 26%

SMILES: CNC(=O)NCCNC(=O)[C@H]1OC(n2cnc3c(O)ncnc32)[C@H](O)[C@@H]1O (some centres not stated)
growth, % of control at 20 µg/mL (HEp-2 [6]): 75%

SMILES: O=NN(CCCl)C(=O)NC1CCCCC1 [LOMUSTINE]
half-life [1]: 0.88 h

SMILES: CN(N=O)C(=O)NCCNC(=O)[C@H]1OC(n2cnc3c(O)ncnc32)[C@H](O)[C@@H]1O (some centres not stated)
inhibition (Nucleic Acid [7]): 35%
inhibition (Nucleic Acid [8]): 61%
inhibition (P388 [9]): inactive
half-life [10]: 127 h
inhibition [11]: inactive

SMILES: CNC(=O)NCCNC(=O)C1OC(n2cc(C)c(=O)[nH]c2=O)CC1O (configuration not stated)
growth, % of control at 20 µg/mL (HEp-2 [6]): 75%

Further lines, with some results ahead:

half-life [2]: 8 h
SMILES: O=NN(CCNC(=O)[C@H]1OC(n2ccc(=O)[nH]c2=O)[C@H](O)[C@@H]1O)C(=O)NC1CCCCC1 (some centres not stated)
growth, % of control at 20 µg/mL (HEp-2 [3]): 75%

half-life [1]: 29 h
SMILES: Cc1cn(C2CC(O)C(C(=O)NCCNC(=O)N(C)N=O)O2)c(=O)[nH]c1=O (configuration not stated)

half-life [12]: 11 h
SMILES: Cc1cn(C2C[C@H](O)[C@@H](C(=O)NCCN(N=O)C(=O)NC3CCCCC3)O2)c(=O)[nH]c1=O (some centres not stated)
